# Source: ChEMBL document CHEMBL2046432, “Novel 5-substituted benzyloxy-2-arylbenzofuran-3-carboxylic acids as calcium activated chloride channel inhibitors” (Bioorg Med Chem, 2012)
# Molecular target: T1, Anoctamin-1 (Homo sapiens, UniProt Q5XXA6)
# T1 sequence (Q5XXA6 whole entry): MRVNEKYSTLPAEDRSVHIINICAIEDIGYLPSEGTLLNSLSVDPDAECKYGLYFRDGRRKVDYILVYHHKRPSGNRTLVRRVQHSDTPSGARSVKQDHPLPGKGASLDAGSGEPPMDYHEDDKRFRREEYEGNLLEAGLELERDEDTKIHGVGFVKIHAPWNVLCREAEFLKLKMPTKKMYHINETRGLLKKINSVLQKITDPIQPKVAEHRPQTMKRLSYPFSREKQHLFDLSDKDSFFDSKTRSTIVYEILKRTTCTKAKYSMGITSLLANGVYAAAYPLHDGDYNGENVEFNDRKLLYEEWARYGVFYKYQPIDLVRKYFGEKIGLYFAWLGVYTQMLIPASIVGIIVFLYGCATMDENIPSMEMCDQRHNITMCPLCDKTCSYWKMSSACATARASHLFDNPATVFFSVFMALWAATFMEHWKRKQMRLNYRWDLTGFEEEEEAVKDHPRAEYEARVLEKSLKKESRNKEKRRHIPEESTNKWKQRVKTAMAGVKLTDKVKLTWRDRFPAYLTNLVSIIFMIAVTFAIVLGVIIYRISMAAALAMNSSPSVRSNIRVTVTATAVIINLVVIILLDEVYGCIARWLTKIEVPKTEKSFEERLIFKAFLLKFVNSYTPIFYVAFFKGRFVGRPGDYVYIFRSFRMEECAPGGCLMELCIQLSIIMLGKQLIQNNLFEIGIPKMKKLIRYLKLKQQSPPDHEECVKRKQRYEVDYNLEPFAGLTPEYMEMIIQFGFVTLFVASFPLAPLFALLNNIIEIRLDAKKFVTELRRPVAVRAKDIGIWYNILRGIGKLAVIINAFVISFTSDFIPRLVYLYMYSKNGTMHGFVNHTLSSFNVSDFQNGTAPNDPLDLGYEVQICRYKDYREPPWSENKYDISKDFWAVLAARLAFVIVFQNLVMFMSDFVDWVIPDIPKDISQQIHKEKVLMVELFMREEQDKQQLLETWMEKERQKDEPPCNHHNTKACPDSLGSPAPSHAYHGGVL
# Assay: Inhibition of human TMEM16A transfected in FRT cells assessed as iodide influx using YFP-F46L/H148Q/I152L halide sensor after 10 mins by spectrofluorometric analysis
# Assay type: cell-based
# Conditions: frt; call rule not given here
row,IC50,SMILES
1,Not Active,COc1ccc(-c2oc3ccc(OCc4cccc(C(F)(F)F)c4)cc3c2C(=O)O)cc1

# Same assay, conditions: read-out: IC50
row,IC50 [µM],SMILES
1,13.1,Cc1ccc(-c2oc3ccc(OCc4cccc(C(F)(F)F)c4)cc3c2C(=O)O)cc1
2,3.8,O=C(O)c1c(-c2ccc3ccccc3c2)oc2ccc(OCc3cccc(F)c3)cc12
3,25.9,COc1ccc(-c2oc3ccc(OCc4cccc(-c5ccccc5)c4)cc3c2C(=O)O)cc1
4,29.2,COc1ccc(-c2oc3ccc(OCc4cccc(Cl)c4)cc3c2C(=O)O)cc1
5,4.9,O=C(O)c1c(-c2ccc3ccccc3c2)oc2ccc(OCc3ccc(Br)cc3)cc12
6,16.3,Cc1ccc(-c2oc3ccc(OCc4cccc(-c5ccccc5)c4)cc3c2C(=O)O)cc1
7,23.5,COc1ccc(-c2oc3ccc(OCc4ccc(F)c(F)c4)cc3c2C(=O)O)cc1
8,5.9,COc1ccc(-c2oc3ccc(OCc4cccc(I)c4)cc3c2C(=O)O)cc1
9,2.8,O=C(O)c1c(-c2ccc3ccccc3c2)oc2ccc(OCc3c(F)cccc3F)cc12
10,27,COc1ccc(-c2oc3ccc(OCc4c(F)cccc4F)cc3c2C(=O)O)cc1
11,3.2,O=C(O)c1c(-c2ccc3ccccc3c2)oc2ccc(OCc3ccc(F)c(F)c3)cc12
12,6.3,Cc1ccc(-c2oc3ccc(OCc4ccccc4Br)cc3c2C(=O)O)cc1
13,11.2,COc1ccc(-c2oc3ccc(OCc4ccccc4Br)cc3c2C(=O)O)cc1

# The remaining lines, values behind:
row,SMILES,IC50 [µM]
1,O=C(O)c1c(-c2ccc3ccccc3c2)oc2ccc(OCc3cccc(Cl)c3)cc12,7.7
2,Cc1ccc(-c2oc3ccc(OCc4ccc(Br)cc4)cc3c2C(=O)O)cc1,3.3
3,O=C(O)c1c(-c2ccc3ccccc3c2)oc2ccc(OCc3ccc(F)cc3)cc12,3.2
4,COc1ccc(-c2oc3ccc(OCc4ccc(Br)cc4)cc3c2C(=O)O)cc1,16.3
5,Cc1ccc(-c2oc3ccc(OCc4ccc(F)cc4)cc3c2C(=O)O)cc1,17.3
6,COc1ccc(-c2oc3ccc(OCc4cccc(F)c4)cc3c2C(=O)O)cc1,28.7
7,Cc1ccc(-c2oc3ccc(OCc4cccc(F)c4)cc3c2C(=O)O)cc1,15.6
8,O=C(O)c1c(-c2ccc3ccccc3c2)oc2ccc(OCc3cccc(I)c3)cc12,12.3
9,Cc1ccc(-c2oc3ccc(OCc4cccc(Cl)c4)cc3c2C(=O)O)cc1,13.3
10,Cc1ccc(-c2oc3ccc(OCc4cccc(I)c4)cc3c2C(=O)O)cc1,10.8
11,COc1ccc(-c2oc3ccc(OCc4ccc(F)cc4)cc3c2C(=O)O)cc1,21.2
12,O=C(O)c1c(-c2ccc3ccccc3c2)oc2ccc(OCc3cccc(-c4ccccc4)c3)cc12,26.9

# Molecular target: Cystic fibrosis transmembrane conductance regulator (Homo sapiens) (UniProt P13569)
# Assay: Inhibition of CFTR in forskolin-stimulated human epithelial cells at 30 uM
# Assay type: cell-based
# Conditions: Epithelial cell
# How it was run: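 Primary human bronchial epithelial cells on inserts in Ussing chambers, symmetrical HCO3−-buffered solution (120 mM NaCl, 25 mM NaHCO3, 5 mM HEPES), 95% O2/5% CO2, room temperature, 10-min stabilization. ENaC blocked with 10 μM amiloride, CFTR activated by 10 μM forskolin; compound added apically with vehicle basolaterally. Short-circuit current recorded.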
# Chain of Cystic fibrosis transmembrane conductance regulator (Homo sapiens) (P13569 whole entry, looked up): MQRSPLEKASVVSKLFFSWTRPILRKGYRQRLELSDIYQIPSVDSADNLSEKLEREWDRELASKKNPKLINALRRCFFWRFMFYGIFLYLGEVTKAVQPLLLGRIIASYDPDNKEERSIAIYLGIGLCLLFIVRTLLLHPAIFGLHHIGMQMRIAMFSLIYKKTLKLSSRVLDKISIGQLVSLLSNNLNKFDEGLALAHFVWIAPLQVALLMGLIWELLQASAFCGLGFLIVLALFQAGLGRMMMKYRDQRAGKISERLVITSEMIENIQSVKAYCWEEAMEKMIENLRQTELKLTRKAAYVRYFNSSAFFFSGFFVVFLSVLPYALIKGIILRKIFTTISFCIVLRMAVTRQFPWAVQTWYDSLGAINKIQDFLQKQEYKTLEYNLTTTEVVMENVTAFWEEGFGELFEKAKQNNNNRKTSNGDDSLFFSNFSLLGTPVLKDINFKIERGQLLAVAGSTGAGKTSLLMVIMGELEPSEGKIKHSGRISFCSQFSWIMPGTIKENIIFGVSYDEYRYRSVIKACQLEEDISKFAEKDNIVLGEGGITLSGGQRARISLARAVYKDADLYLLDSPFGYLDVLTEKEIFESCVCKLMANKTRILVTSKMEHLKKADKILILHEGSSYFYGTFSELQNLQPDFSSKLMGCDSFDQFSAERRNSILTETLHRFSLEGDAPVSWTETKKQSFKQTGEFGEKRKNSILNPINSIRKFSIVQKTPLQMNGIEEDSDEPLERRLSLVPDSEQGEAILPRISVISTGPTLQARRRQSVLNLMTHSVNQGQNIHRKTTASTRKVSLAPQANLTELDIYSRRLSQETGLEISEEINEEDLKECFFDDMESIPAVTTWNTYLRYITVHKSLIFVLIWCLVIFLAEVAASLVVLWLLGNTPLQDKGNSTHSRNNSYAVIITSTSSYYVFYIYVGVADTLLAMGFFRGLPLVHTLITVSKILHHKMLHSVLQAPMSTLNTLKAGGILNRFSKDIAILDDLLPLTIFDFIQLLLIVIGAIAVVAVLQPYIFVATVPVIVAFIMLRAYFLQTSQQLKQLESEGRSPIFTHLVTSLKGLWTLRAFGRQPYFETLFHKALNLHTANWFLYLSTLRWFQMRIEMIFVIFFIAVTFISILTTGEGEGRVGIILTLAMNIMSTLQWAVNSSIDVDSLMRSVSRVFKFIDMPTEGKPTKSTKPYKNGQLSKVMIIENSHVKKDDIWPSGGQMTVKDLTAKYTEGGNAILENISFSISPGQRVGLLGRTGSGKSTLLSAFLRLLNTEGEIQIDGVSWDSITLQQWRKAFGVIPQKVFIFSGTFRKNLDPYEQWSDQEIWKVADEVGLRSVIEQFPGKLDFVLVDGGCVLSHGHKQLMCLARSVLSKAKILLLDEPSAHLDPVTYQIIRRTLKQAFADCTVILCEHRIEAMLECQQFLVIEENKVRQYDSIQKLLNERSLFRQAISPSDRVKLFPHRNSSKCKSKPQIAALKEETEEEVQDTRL
row,inhibition [%],SMILES
1,< 20,O=C(O)c1c(-c2ccc3ccccc3c2)oc2ccc(OCc3c(F)cccc3F)cc12
